Results published in ChEMBL document CHEMBL4043093, “2-Oxo-3, 4-dihydropyrimido[4, 5-d]pyrimidinyl derivatives as new irreversible pan fibroblast growth factor receptor (FGFR) inhibitors” (Eur J Med Chem, 2017).

What was measured:
[1] = system: NCI-H520; assay: Antiproliferative activity against human FGFR1-amplified NCI-H520 cells after 7 days by SRB assay; conditions: NCI-H520, 168 h
[2] = system: SW780; assay: Antiproliferative activity against human FGFR3-amplified SW780 cells after 5 days by SRB assay; conditions: SW780, 120 h
[3] = Antiproliferative activity against human FGFR2-amplified SUM52 cells after 5 days by SRB assay; conditions: SUM52, 120 h
[4] = system: L02; assay: Cytotoxicity against human HL7702 cells assessed as cell viability after 72 hrs by CCK-8 assay; assay type: cell-based; conditions: L02, 72 h
In short: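 Log-phase HL7702 cells were plated at ~3000 cells/well and treated 24 h later with compound or vehicle for 72 h. CCK-8 was added for 3 h and OD450 minus OD650 measured. Viability = (As−Ac)/(Ab−Ac)×100, with Ac a cell-free blank and Ab the vehicle control.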

[5] = system: PC-9; assay: Antiproliferative activity against human PC9 cells after 5 days by SRB assay; assay type: functional, cell-based; conditions: PC-9, 120 h
In short: (§1)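 Grown in α-MEM + 5% FBS at 37 °C, 5% CO2. Seeding per well: 3000 (H661), 1000 (PC9), 400 (H460, H1299), attached overnight. Cells were dosed with a 3-fold serial dilution from DMSO stocks for 5 days. Then cold TCA fixation, 0.4% SRB staining, solubilisation in 10 mM Tris pH 10.5, absorbance at 490 nm. IC50 was derived from the curves.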

[6] = system: NCI-H661; assay: Antiproliferative activity against human NCI-H661 cells after 5 days by SRB assay; assay type: functional, cell-based; conditions: NCI-H661, 120 h; in short: as §1
[7] = system: NCI-H460; assay: Antiproliferative activity against human NCI-H460 cells after 5 days by SRB assay; assay type: functional, cell-based; conditions: NCI-H460, 120 h; in short: as §1
[8] = system: NCI-H1299; assay: Antiproliferative activity against human NCI-H1299 cells after 5 days by SRB assay; assay type: functional, cell-based; conditions: NCI-H1299, 120 h; in short: as §1
[9] = target: Fibroblast growth factor receptor 3 (Homo sapiens, UniProt P22607); assay: Inhibition of human recombinant His-tagged FGFR3 cytoplasmic domain (399 to 806 residues) expressed in baculovirus using Tyr-4 peptide after 1 hr by FRET-based Z'-Lyte assay
[10] = target: Fibroblast growth factor receptor 4 (Homo sapiens, UniProt P22455); assay: Inhibition of human recombinant His-tagged FGFR4 cytoplasmic domain ([…] residues) expressed in baculovirus using Tyr-4 peptide after 1 hr by FRET-based Z'-Lyte assay
Chain of Fibroblast growth factor receptor 4 (P22455 whole entry, the tested form may be a part): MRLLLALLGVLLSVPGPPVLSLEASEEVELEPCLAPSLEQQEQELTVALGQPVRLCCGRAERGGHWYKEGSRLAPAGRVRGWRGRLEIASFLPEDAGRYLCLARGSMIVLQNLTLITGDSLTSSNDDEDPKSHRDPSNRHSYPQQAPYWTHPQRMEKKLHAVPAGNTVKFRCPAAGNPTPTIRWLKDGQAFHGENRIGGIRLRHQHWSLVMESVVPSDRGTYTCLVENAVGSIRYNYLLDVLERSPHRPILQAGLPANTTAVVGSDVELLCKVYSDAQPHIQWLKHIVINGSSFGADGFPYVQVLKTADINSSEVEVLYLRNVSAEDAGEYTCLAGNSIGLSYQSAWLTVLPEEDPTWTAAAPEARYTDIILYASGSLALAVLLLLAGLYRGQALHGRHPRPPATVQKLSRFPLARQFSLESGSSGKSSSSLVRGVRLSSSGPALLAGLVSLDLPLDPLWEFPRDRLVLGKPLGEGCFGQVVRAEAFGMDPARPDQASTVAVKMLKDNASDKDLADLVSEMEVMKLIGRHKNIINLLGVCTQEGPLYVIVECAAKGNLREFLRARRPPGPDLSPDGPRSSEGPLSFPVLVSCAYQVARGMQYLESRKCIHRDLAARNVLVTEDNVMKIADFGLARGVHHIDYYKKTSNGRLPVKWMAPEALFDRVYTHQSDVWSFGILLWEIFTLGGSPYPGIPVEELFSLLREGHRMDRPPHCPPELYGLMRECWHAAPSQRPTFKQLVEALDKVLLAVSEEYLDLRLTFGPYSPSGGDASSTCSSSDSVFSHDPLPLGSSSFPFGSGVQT

Chain of Fibroblast growth factor receptor 3 (P22607 whole entry, the tested form may be a part): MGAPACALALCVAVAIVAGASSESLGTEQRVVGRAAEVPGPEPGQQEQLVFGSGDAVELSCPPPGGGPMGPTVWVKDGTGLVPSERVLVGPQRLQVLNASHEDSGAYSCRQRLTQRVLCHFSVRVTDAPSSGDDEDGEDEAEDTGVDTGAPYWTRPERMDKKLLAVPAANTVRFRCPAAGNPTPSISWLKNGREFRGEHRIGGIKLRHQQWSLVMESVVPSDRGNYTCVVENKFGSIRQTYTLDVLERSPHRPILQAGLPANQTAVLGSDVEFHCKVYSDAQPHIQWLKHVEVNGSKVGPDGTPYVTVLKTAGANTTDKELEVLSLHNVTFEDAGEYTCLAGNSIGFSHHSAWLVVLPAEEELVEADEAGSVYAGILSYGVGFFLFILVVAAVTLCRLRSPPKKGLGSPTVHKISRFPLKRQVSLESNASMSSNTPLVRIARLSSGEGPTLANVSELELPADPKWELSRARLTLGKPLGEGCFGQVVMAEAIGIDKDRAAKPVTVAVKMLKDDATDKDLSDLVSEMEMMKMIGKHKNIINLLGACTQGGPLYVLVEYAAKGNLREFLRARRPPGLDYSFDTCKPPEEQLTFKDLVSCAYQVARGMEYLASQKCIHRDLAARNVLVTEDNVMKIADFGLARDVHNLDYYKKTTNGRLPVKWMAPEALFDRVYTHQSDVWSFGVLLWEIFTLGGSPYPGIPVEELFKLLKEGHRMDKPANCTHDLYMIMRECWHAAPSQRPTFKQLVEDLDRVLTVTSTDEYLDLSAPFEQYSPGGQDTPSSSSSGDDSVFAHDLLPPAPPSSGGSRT

Compound | IC50 [1] [nM] | IC50 [2] [nM] | IC50 [3] [nM] | further results
COc1cc(OC)c(Cl)c(N2Cc3cnc(Nc4cccc(F)c4)nc3N(C3CCN(C(=O)/C=C/CN(C)C)CC3)C2=O)c1Cl | 6.5 | 9 | 1.1 | 
COc1cc(OC)c(Cl)c(N2Cc3cnc(Nc4ccccc4)nc3N(C3CCN(C(=O)/C=C/CN(C)C)CC3)C2=O)c1Cl | 4.14 | 9.73 | 0.65 | IC50 [4]: 1890 nM; IC50 [5]: 1260 nM; IC50 [6]: 2750 nM; IC50 [7]: 1400 nM; IC50 [8]: 2480 nM
COc1cc(OC)c(Cl)c(N2Cc3cnc(NC4CCOC4)nc3N(C3CCN(C(=O)/C=C/CN(C)C)CC3)C2=O)c1Cl (stereo not drawn) | 70 | 32 | 4 | 
COc1cc(OC)c(Cl)c(N2Cc3cnc(NC4CCCCC4)nc3N(C3CCN(C(=O)/C=C/CN(C)C)CC3)C2=O)c1Cl | 13.6 | 14.5 | 0.84 | 
COc1cccc(Nc2ncc3c(n2)N(C2CCN(C(=O)/C=C/CN(C)C)CC2)C(=O)N(c2c(Cl)c(OC)cc(OC)c2Cl)C3)c1 | 19.3 | 5.4 | 1 | 
COc1cc(OC)c(Cl)c(N2Cc3cnc(Nc4cccc(C)c4)nc3N(C3CCN(C(=O)/C=C/CN(C)C)CC3)C2=O)c1Cl | 5.3 | 15.1 | 1.1 | 
CCN(CC)CCCCNc1ncc2cc(-c3cc(OC)cc(OC)c3)c(NC(=O)NC(C)(C)C)nc2n1 [PD-173074] |  | 84.3 | 12.3 | 
CNc1ncc2c(n1)N(C1CCN(C(=O)/C=C/CN(C)C)CC1)C(=O)N(c1c(Cl)c(OC)cc(OC)c1Cl)C2 | 56.2 | 5.2 | 2 | 
COc1ccccc1Nc1ncc2c(n1)N(C1CCN(C(=O)/C=C/CN(C)C)CC1)C(=O)N(c1c(Cl)c(OC)cc(OC)c1Cl)C2 | 39.8 | 27.5 | 3.3 | 
COc1ccc(Nc2ncc3c(n2)N(C2CCN(C(=O)/C=C/CN(C)C)CC2)C(=O)N(c2c(Cl)c(OC)cc(OC)c2Cl)C3)cc1 | 3 | 0.3 | 0.8 | 
COc1cc(OC)c(Cl)c(N2Cc3cnc(N(C)C)nc3N(C3CCN(C(=O)/C=C/CN(C)C)CC3)C2=O)c1Cl | 2420 | 570 | 224 | IC50 [9]: > 1000 nM; IC50 [10]: > 1000 nM
C=CC(=O)Nc1cccc(CN2C(=O)N(c3c(Cl)c(OC)cc(OC)c3Cl)Cc3cnc(NCCCCN(CC)CC)nc32)c1 | 121 | 277 | 2.9 | 
COc1cc(OC)c(Cl)c(N2Cc3cnc(NC4CCOCC4)nc3N(C3CCN(C(=O)/C=C/CN(C)C)CC3)C2=O)c1Cl | 7.82 | 3.34 | 0.57 | 
COc1cc(OC)c(Cl)c(N2Cc3cnc(NC(C)C)nc3N(C3CCN(C(=O)/C=C/CN(C)C)CC3)C2=O)c1Cl | 4.91 | 12.3 | 0.65 | 
